Columns and labels:
Bos taurus = species on record: Bos taurus; assay: Ratio of Ka for cAMP to Ka for compound for bovine brain protein kinase in presence of 0.5 nmol [32P]ATP-gamma by liquid scintillation spectrometer
Oryctolagus cuniculus = species on record: Oryctolagus cuniculus; assay: Activity of rabbit kidney PDE assessed as enzyme-mediated compound hydrolysis after 10 to 60 mins by colorimetric assay relative to cAMP; type: tissue-based
Outline: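 Rabbit kidney enzyme; 0.60 ml mix with 3.0 µmol cyclic nucleotide (5 mM), 3.0 µmol Tris HCl pH 7.5, 6 µmol MgCl2, 0.1–0.3 mg protein. Incubated usually 10–60 min, stopped by heating, bacterial alkaline phosphatase added, released phosphate read colorimetrically. Rate expressed relative to cAMP hydrolysis (nmol 5'-AMP per min).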

[1] = Inhibition of rabbit lung PDE assessed as inhibition 8-[3H]-cAMP substrate hydrolysis; set-up: species or system Oryctolagus cuniculus; conditions: read-out: I50
Outline: (§1)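 Beef heart or rabbit lung enzyme; 0.5 ml with 25 µmol Tris HCl pH 7.5, 5 µmol MgCl2, 20–200 µg protein, 80 pmol 8-[3H]cAMP, varying inhibitor levels. Times set by pilot runs. Heat stop, snake venom 5'-nucleotidase converts product to nucleoside, unreacted cyclic nucleotide bound to Dowex-1, nucleoside radioactivity counted. Nucleotidase interference checked with [14C]-5'-AMP.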

[2] = Inhibition of bovine heart PDE assessed as inhibition 8-[3H]-cAMP substrate hydrolysis; set-up: species or system Bos taurus; conditions: read-out: I50; outline: as §1

SMILES	Ratio (Bos taurus)	fold change (FC) (Oryctolagus cuniculus)	IC50 [1]	IC50 [2]
CCCCc1nc(N)c2nc(SCc3ccccc3)n([C@@H]3O[C@@H]4COP(=O)(O)O[C@H]4[C@H]3O)c2n1	1.1	< 0.05	9.5 µM	7.1 µM
CCCCc1nc(N)c2nc(Br)n([C@@H]3O[C@@H]4COP(=O)(O)O[C@H]4[C@H]3O)c2n1	0.66	< 0.05	17 µM	11 µM
Nc1ncnc2c1nc(SCc1ccccc1)n2[C@@H]1O[C@@H]2COP(=O)(O)O[C@H]2[C@H]1O	2.1	< 0.05	53 µM	17 µM
Nc1c2ncn([C@@H]3O[C@@H]4COP(=O)(O)O[C@H]4[C@H]3O)c2nc[n+]1[O-]	0.45	0.33	35 µM	50 µM
Nc1ncnc2c1nc(Sc1ccc(Cl)cc1)n2[C@@H]1O[C@@H]2COP(=O)(O)O[C@H]2[C@H]1O	18	< 0.05	200 µM	–
Cc1nc(N)c2ncn([C@@H]3O[C@@H]4COP(=O)(O)O[C@H]4[C@H]3O)c2n1	0.16	0.83	1.6 µM	1.1 µM
Cc1nc(N)c2nc(Br)n([C@@H]3O[C@@H]4COP(=O)(O)O[C@H]4[C@H]3O)c2n1	3.4	0.15	25 µM	30 µM
Nc1c2nc(Br)n([C@@H]3O[C@@H]4COP(=O)(O)O[C@H]4[C@H]3O)c2nc[n+]1[O-]	0.15	< 0.05	400 µM	59 µM
Cc1nc(N)c2nc(Sc3ccc(Cl)cc3)n([C@@H]3O[C@@H]4COP(=O)(O)O[C@H]4[C@H]3O)c2n1	2.3	0.05	33 µM	5 µM
Cc1nc(N)c2nc(N=[N+]=[N-])n([C@@H]3O[C@@H]4COP(=O)(O)O[C@H]4[C@H]3O)c2n1	0.45	0.16	67 µM	50 µM
CCCCc1nc(N)c2nc(Sc3ccc(Cl)cc3)n([C@@H]3O[C@@H]4COP(=O)(O)O[C@H]4[C@H]3O)c2n1	2.2	< 0.05	11 µM	5 µM
Cn1cnc2c(nc(SCc3ccccc3)n2[C@@H]2O[C@@H]3COP(=O)(O)O[C@H]3[C@H]2O)c1=N	1.3	–	61 µM	67 µM
[N-]=[N+]=Nc1nc2c(N)ncnc2n1[C@@H]1O[C@@H]2COP(=O)(O)O[C@H]2[C@H]1O	0.68	< 0.05	80 µM	43 µM
Cn1cnc2c(ncn2[C@@H]2O[C@@H]3COP(=O)(O)O[C@H]3[C@H]2O)c1=N	0.012	0.16	65 µM	80 µM
CCCCc1nc(N)c2ncn([C@@H]3O[C@@H]4COP(=O)(O)O[C@H]4[C@H]3O)c2n1	0.46	0.64	3 µM	10 µM
Nc1ncnc2c1nc(Br)n2[C@@H]1O[C@@H]2COP(=O)(O)O[C@H]2[C@H]1O	2.9	< 0.05	40 µM	–
Cc1nc(N)c2nc(SCc3ccccc3)n([C@@H]3O[C@@H]4COP(=O)(O)O[C@H]4[C@H]3O)c2n1	0.95	0.05	9.5 µM	4.3 µM

From ChEMBL document CHEMBL3272006, “Synthesis of some 1, 8- and 2, 8-disubstituted derivatives of adenosine cyclic 3', 5'-phosphate and their interaction with some enzymes of cAMP metabolism” (J Med Chem, 1976)
